Assays:
A549 = experiment: Growth inhibition of human A549 cells expressing p53 after 7 days by celltiter-glo assay; assay type: functional; conditions: A549, 168 h
SK-OV-3 = experiment: Growth inhibition of human SKOV3 cells after 7 days by celltiter-glo assay; assay type: functional; conditions: SK-OV-3, 168 h
MCF7 = experiment: Growth inhibition of human MCF7 cells after 7 days by celltiter-glo assay; assay type: functional; conditions: MCF7, 168 h
[1] = Growth inhibition of human p53 deficient Hep3B cells after 7 days by celltiter-glo assay; assay type: functional, Hep 3B2; conditions: 168 h
Summary of the method: (§1)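 Cells seeded at 500 per well in 384-well plates. Compounds came from 30 mM DMSO stocks, serially diluted and tested in quadruplicate. Incubation was 7 d at 37 °C under 5% CO2. Calcein AM (10 μM) and EthD-1 were added, followed by a fluorescence read. CellTiter-Glo lysis was then done for 10 min at room temperature, with a luminescence read. GI50 came from curve fitting.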

DU-145 = experiment: Growth inhibition of human DU145 cells after 7 days by celltiter-glo assay; assay type: functional; conditions: DU-145, 168 h
SF-268 = experiment: Growth inhibition of human SF268 cells after 7 days by celltiter-glo assay; assay type: functional; conditions: SF-268, 168 h
HT-29 = experiment: Growth inhibition of human HT-29 cells after 7 days by celltiter-glo assay; assay type: functional; conditions: HT-29, 168 h
HCT-15 = experiment: Growth inhibition of human HCT15 cells after 7 days by celltiter-glo assay; assay type: functional; conditions: HCT-15, 168 h
[2] = Growth inhibition of human p53 deficient H1299 cells after 7 days by celltiter-glo assay; assay type: functional; conditions: NCI-H1299, 168 h; summary of the method: as §1
NCI-H460 = experiment: Growth inhibition of human NCI-H460 cells after 7 days by celltiter-glo assay; assay type: functional; conditions: NCI-H460, 168 h

Structure (SMILES) | GI50 (A549) [µM] | GI50 (SK-OV-3) [µM] | GI50 (MCF7) [µM] | GI50 [1] [µM] | GI50 (DU-145) [µM] | GI50 (SF-268) [µM] | GI50 (HT-29) [µM] | GI50 (HCT-15) [µM] | GI50 [2] [µM] | GI50 (NCI-H460) [µM]
CON(CCCc1ccc(N(CCCl)CCCl)cc1)[C@@H]1OC[C@@H](O)[C@H](O)[C@H]1O | 2.3 | 2.2 | 0.91 | 1.5 | 2.3 | 1.4 | 1.6 | 0.9 | 0.83 | 4.5
CO[C@@H]1[C@@H](O)[C@H](N(CCCc2ccc(N(CCCl)CCCl)cc2)OC)O[C@H](CO)[C@H]1O | 3.6 | 2.4 | 8.3 | 4.2 | 5.1 | 2.8 | 2.7 | 1.1 | 1.7 | 7.8
CON(CCCc1ccc(N(CCCl)CCCl)cc1)C1OC[C@@H](O)[C@@H](O)[C@H]1O (stereo not given in full) | 2.8 | 2 | 1.1 | 2.4 | 3.8 | 1.9 | 2.3 | 1.8 | 3.6 | 5.9
CON(CCCc1ccc(N(CCCl)CCCl)cc1)C1O[C@@H](CO)[C@H](O)[C@H](O)[C@H]1O (stereo not given in full) | 3.1 | 2.5 | 7.9 | 2 | 4.1 | 2.3 | 2.1 | 1.4 | 1.3 | 7.9
CON(CCCc1ccc(N(CCCl)CCCl)cc1)C1OC[C@H](O)[C@H](O)[C@@H]1O (stereo not given in full) | 2.4 | 2 | 0.97 | 2.4 | 3.7 | 2.1 | 2.2 | 2.1 | 3.3 | 5.7
C[C@H]1O[C@@H](NNC(=O)CCCc2ccc(N(CCCl)CCCl)cc2)[C@H](O)[C@@H](O)[C@H]1O | 28 | 22 | 6.3 | 11 | 24 | 5.8 | 16.7 | > 100 | 8.7 | 51
O=C(CCCc1ccc(N(CCCl)CCCl)cc1)NN[C@@H]1OC[C@@H](O)[C@H](O)[C@H]1O | 14.8 | 12 | 4.5 | 5.5 | 19 | 2.5 | 7.2 | > 100 | 3.9 | 26
CON(CCCc1ccc(N(CCCl)CCCl)cc1)C1O[C@H](CO)[C@@H](O)[C@@H](O)[C@@H]1O (stereo not given in full) | 2.4 | 1.9 | 6.5 | 1.7 | 4.1 | 1.9 | 1.6 | 1.4 | 0.91 | 6.6
CON(CCCc1ccc(N(CCCl)CCCl)cc1)[C@H]1O[C@@H](CO)[C@H](O)[C@@H](O)[C@@H]1O | 6.8 | 4.5 | 1.8 | 5 | 7 | 2.2 | 4.6 | 2.8 | 1.6 | 14.3
CON(CCCc1ccc(N(CCCl)CCCl)cc1)C1O[C@H](CO)[C@@H](O[C@@H]2O[C@H](CO)[C@@H](O)[C@H](O)[C@H]2O)[C@H](O)[C@H]1O (stereo not given in full) | 1.6 | 1.8 | 1.7 | 1.2 | 1.8 | 1.5 | 1.9 | 2.3 | 1.8 | 3.8
CON(CCCc1ccc(N(CCCl)CCCl)cc1)C1O[C@H](CO)[C@@H](O[C@@H]2O[C@H](CO)[C@H](O)[C@H](O)[C@H]2O)[C@H](O)[C@@H]1O (stereo not given in full) | 56 | 35 | 26 | 38 | 43 | 19.1 | 34 | 31 | 24 | 57.7
CON(CCCc1ccc(N(CCCl)CCCl)cc1)[C@H]1C[C@@H](O)[C@H](O)[C@@H](C)O1 | 3.1 | 3.2 | 3.1 | 3.8 | 5.5 | 2.3 | 3.2 | 2.5 | 4.8 | 5.7
[O-]/[N+](=C\[C@@H](O)[C@H](O)CO)CCCc1ccc(N(CCCl)CCCl)cc1 | 3 | 2.6 | 2 | 1.7 | 3.6 | 1.2 | 3.2 | 2.5 | 1.07 | 3.8
O=C(O)CCCc1ccc(N(CCCl)CCCl)cc1 [CHLORAMBUCIL] | 6.1 | 5.5 | 8.2 | 5.1 | 9.4 | 5.4 | 5 | 8.1 | 4.9 | 11
CON(CCCc1ccc(N(CCCl)CCCl)cc1)C1OC[C@@H](O)[C@@H](O)[C@@H]1O (stereo not given in full) | 2 | 2 | 4.6 | 1.6 | 3.3 | 1.8 | 1.5 | 0.9 | 0.73 | 5
CON(CCCc1ccc(N(CCCl)CCCl)cc1)C1C[C@H](O)[C@H](O)[C@@H](C)O1 (stereo not given in full) | 2.7 | 3 | 6.3 | 3.2 | 4.3 | 2.8 | 2.1 | 1.3 | 1.1 | 6.5
CON(CCCc1ccc(N(CCCl)CCCl)cc1)C1O[C@@H](CO)[C@H](O)[C@@H](O)[C@H]1O (stereo not given in full) | 4.1 | 2.9 | 2.2 | 3.7 | 4.9 | 2 | 3.4 | 2.2 | 1.2 | 9.8
CON(CCCc1ccc(N(CCCl)CCCl)cc1)[C@@H]1O[C@H](CO[C@@H]2O[C@H](CO)[C@H](O)[C@H](O)[C@H]2O)[C@@H](O)[C@H](O)[C@H]1O | 40 | 27 | 21 | 29 | 36 | 16.3 | 27.4 | 20 | 17.8 | 45.5
CON(CCCc1ccc(N(CCCl)CCCl)cc1)[C@@H]1O[C@H](CO)[C@@H](O)[C@H](F)[C@H]1O | 3 | 2.2 | 7 | 3.2 | 4.1 | 2.2 | 2.6 | 1.2 | 1.3 | 7.1
